Active and inactive are the calls of the source. The rule behind the calls is not given here.
How the values were obtained:
Escherichia coli = assay: Antimicrobial activity against Escherichia coli at 64 uM by resazurin dye based assay; type: functional, organism-based
Candida albicans = assay: Antimicrobial activity against Candida albicans at 64 uM by resazurin dye based assay; type: functional, organism-based
[1] = biological target: Isoleucine--tRNA ligase (Escherichia coli K-12) (UniProt P00956); assay: (§1) Inhibition of Escherichia coli BL21(DE3) ileRS overexpressed in Escherichia coli Rosetta2(DE3) assessed as reduction in tRNA aminoacylation at 0.5 uM preincubated with enzyme and substrate for 10 mins prior to ATP addition using 14C-labeled isoleucine and tRNA as substrate by liquid scintillation counting method
Procedure, shortened: (§2)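 Radiolabeled aminoacylation with 10 nM IleRS, 25 μM 14C-isoleucine, 500 μM ATP and total E. coli tRNA at 2 mg/mL final. Activity normalized to enzyme without inhibitor. Triplicate measurements.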

[2] = biological target: Isoleucine--tRNA ligase (Escherichia coli K-12) (UniProt P00956); assay: as §1, with “1” for “0.5”; procedure, shortened: as §2
Isoleucine--tRNA ligase = Isoleucine--tRNA ligase (Escherichia coli K-12, UniProt P00956); assay: as §1, with “aminoacylation” for “aminoacylation at 0.5 uM”; conditions: read-out: Ki(app); procedure, shortened: as §2
Staphylococcus aureus = assay: Antimicrobial activity against Staphylococcus aureus at 64 uM by resazurin dye based assay; type: functional, organism-based
[3] = tested on: Mycobacterium tuberculosis; assay: Antimicrobial activity against Mycobacterium tuberculosis at 64 uM by resazurin dye based assay; type: functional, organism-based
Procedure, shortened: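 Non-pathogenic Mycobacterium tuberculosis strain, part of a broader antimicrobial panel; compounds tested up to a maximum concentration of 64 μM.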

[4] = biological target: T1, Tyrosine--tRNA ligase (Escherichia coli (strain K12)) (UniProt P0AGJ9); assay: as §1, with “TyrRS” for “ileRS”, “5” for “0.5”, “tyrosine” for “isoleucine”
T1 sequence (whole entry): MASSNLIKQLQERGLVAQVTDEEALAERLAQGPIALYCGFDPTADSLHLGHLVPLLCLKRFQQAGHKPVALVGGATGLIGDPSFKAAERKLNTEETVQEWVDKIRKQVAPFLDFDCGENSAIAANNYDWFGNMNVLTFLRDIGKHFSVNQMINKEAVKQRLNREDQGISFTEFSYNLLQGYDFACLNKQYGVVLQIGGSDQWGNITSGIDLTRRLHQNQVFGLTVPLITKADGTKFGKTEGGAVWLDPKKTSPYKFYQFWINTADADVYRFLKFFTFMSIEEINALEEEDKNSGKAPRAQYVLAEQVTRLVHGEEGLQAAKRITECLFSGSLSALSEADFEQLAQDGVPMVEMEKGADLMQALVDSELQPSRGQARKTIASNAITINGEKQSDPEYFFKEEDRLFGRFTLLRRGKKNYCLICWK
Procedure, shortened: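 TyrRS counterpart of the radiolabeled aminoacylation assay, with test compounds at 5 μM.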

Sequence of Isoleucine--tRNA ligase (Escherichia coli K-12) (P00956 whole entry): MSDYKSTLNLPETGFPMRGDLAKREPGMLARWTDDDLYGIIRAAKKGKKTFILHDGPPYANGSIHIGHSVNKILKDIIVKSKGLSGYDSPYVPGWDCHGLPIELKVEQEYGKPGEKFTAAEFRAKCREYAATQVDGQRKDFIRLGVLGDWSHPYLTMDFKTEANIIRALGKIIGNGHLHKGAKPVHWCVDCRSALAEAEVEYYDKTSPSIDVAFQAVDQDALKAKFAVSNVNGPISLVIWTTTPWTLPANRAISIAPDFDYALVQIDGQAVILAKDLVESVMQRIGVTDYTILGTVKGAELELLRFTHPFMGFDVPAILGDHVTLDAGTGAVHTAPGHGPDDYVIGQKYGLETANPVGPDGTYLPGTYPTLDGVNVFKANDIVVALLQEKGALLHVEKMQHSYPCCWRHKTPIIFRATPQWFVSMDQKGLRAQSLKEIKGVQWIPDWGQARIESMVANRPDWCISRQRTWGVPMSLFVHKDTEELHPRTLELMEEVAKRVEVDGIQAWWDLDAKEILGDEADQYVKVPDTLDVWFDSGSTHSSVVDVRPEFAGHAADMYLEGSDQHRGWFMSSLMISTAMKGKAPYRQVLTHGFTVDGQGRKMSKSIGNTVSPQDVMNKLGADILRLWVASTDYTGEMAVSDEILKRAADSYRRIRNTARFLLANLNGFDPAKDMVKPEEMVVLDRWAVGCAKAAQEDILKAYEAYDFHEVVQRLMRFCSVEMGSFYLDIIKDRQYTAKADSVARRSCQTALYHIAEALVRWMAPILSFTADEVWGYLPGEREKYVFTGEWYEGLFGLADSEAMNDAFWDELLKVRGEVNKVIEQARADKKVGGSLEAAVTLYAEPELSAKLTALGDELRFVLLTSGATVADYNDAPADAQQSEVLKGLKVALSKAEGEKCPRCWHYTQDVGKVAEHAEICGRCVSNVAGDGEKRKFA
Sequence of Isoleucine--tRNA ligase (P00956 whole entry): as above

**Q.** What does the source list for CC[C@H](C)[C@H](N)C(=O)NS(=O)(=O)OC[C@H]1OC[C@@H](CCCn2cc(-c3ccccc3)nn2)[C@H](O)[C@@H]1O?
**A.** Activity (Escherichia coli): inactive; Activity (Candida albicans): inactive; inhibition [1]: Active; inhibition [2]: Active; Ki (Isoleucine--tRNA ligase): 88 nM; Activity (Staphylococcus aureus): inactive; Activity [3]: inactive

**Q.** Which Activity (Escherichia coli) does the source give for N[C@@H](Cc1ccc(O)cc1)C(=O)NS(=O)(=O)OC[C@H]1OC[C@@H](CCn2nnc(-c3ccccc3)n2)[C@H](O)[C@@H]1O here?
**A.** inactive

**Q.** And the Activity (Candida albicans)?
**A.** inactive

**Q.** And the inhibition [4]?
**A.** inactive

**Q.** And the Activity (Staphylococcus aureus)?
**A.** inactive

**Q.** And the Activity [3]?
**A.** inactive

**Q.** N[C@@H](Cc1ccc(O)cc1)C(=O)NS(=O)(=O)OC[C@H]1OC[C@@H](OCCn2cc(-c3ccccc3)nn2)[C@H](O)[C@@H]1O was tested. Which Activity (Escherichia coli) did it give?
**A.** inactive

**Q.** What about the Activity (Candida albicans) of the same compound?
**A.** inactive

**Q.** And the inhibition [4]?
**A.** inactive

**Q.** What about the Activity (Staphylococcus aureus) of the same compound?
**A.** inactive

**Q.** And the Activity [3]?
**A.** inactive

**Q.** CC[C@H](C)[C@H](N)C(=O)NS(=O)(=O)OC[C@H]1OC[C@@H](CCn2nnc(-c3ccccc3)n2)[C@H](O)[C@@H]1O was tested. Which Activity (Escherichia coli) did it give?
**A.** inactive

**Q.** And the Activity (Candida albicans)?
**A.** inactive

**Q.** What about the inhibition [2] of the same compound?
**A.** Active

**Q.** And the Activity (Staphylococcus aureus)?
**A.** inactive

**Q.** And the Activity [3]?
**A.** inactive

**Q.** Which results are given for CC[C@H](C)[C@H](N)C(=O)NS(=O)(=O)OC[C@H]1OC[C@@H](CCn2cc(-c3ccccc3)nn2)[C@H](O)[C@@H]1O?
**A.** Activity (Escherichia coli): inactive; Activity (Candida albicans): inactive; inhibition [2]: Active; Activity (Staphylococcus aureus): inactive; Activity [3]: inactive

**Q.** For CC[C@H](C)[C@H](N)C(=O)NS(=O)(=O)OC[C@H]1OC[C@@H](OCCn2cc(-c3ccccc3)nn2)[C@H](O)[C@@H]1O, which Activity (Escherichia coli) is on record?
**A.** inactive

**Q.** What about the Activity (Candida albicans) of the same compound?
**A.** inactive

**Q.** What about the inhibition [1] of the same compound?
**A.** Active

**Q.** And the inhibition [2]?
**A.** Active

**Q.** And the Ki (Isoleucine--tRNA ligase)?
**A.** 114 nM

**Q.** And the Activity (Staphylococcus aureus)?
**A.** inactive

**Q.** What about the Activity [3] of the same compound?
**A.** inactive

**Q.** Which results are given for N[C@@H](Cc1ccc(O)cc1)C(=O)NS(=O)(=O)OC[C@H]1OC[C@@H](CCn2cc(-c3ccccc3)nn2)[C@H](O)[C@@H]1O?
**A.** Activity (Escherichia coli): inactive; Activity (Candida albicans): inactive; inhibition [4]: inactive; Activity (Staphylococcus aureus): inactive; Activity [3]: inactive

— ChEMBL document CHEMBL4622955, “Phenyltriazole-functionalized sulfamate inhibitors targeting tyrosyl- or isoleucyl-tRNA synthetase” (Bioorg Med Chem, 2020)
